Test results taken from ChEMBL document CHEMBL3860041, “Synthesis, biological evaluation and molecular modeling study of some new methoxylated 2-benzylthio-quinazoline-4(3H)-ones as nonclassical antifolates” (Bioorg Med Chem Lett, 2016).

What was measured:
[1] = Growth inhibition of human LOXIMVI cells at 10 uM after 48 hrs by SRB assay relative to control; type: functional; settings: LOX IMVI, read-out: GI
Outline: (§1)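 NCI 60-cell-line panel, nine tumor subpanels; compounds tested at a single dose of 10 μM in the primary screen.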

[2] = Growth inhibition of human NCI/ADR-RES cells at 10 uM after 48 hrs by SRB assay relative to control; type: functional; settings: read-out: GI; outline: as §1
[3] = Growth inhibition of human MOLT4 cells at 10 uM after 48 hrs by SRB assay relative to control; type: functional; settings: MOLT-4, 48 h, read-out: GI; outline: as §1
[4] = tested on: Cancer cell lines; test: Potency index, ratio of 5-fluorouracil GI50 to compound GI50 for human ovarian cancer cells; type: functional
Outline: (§2)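 GI50 for each cell line came from NCI panel testing over a 5-log dose range, with 5-fluorouracil tested alongside as the reference drug. The index relates the 5-fluorouracil GI50 to the compound GI50 within each tumour subpanel.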

[5] = Growth inhibition of human OVCAR8 cells at 10 uM after 48 hrs by SRB assay relative to control; type: functional; settings: OVCAR-8, 48 h, read-out: GI; outline: as §1
[6] = Growth inhibition of human HL-60(TB) cells at 10 uM after 48 hrs by SRB assay relative to control; type: functional; settings: HL-60, 48 h, read-out: GI
Outline: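 NCI disease-oriented human tumour cell line screen: primary single-dose assay at 10 μM across the full 60-cell-line panel spanning nine tumour subpanels.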

[7] = Growth inhibition of human UACC62 cells at 10 uM after 48 hrs by SRB assay relative to control; type: functional; settings: UACC-62, 48 h, read-out: GI
Outline: (§3)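 Primary screen across the full NCI 60 human tumour cell line panel, which covers nine tumour subpanels. A single dose of 10 μM was applied to each line, and growth was recorded for each cell line.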

[8] = Growth inhibition of human renal cancer cells after 48 hrs by SRB assay; type: functional; settings: Cancer cell lines
Outline: (§4)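 Follow-up NCI panel testing over a 5-log dose range for each cell line. GI50, TGI and LC50 were monitored, with 5-fluorouracil run as the positive control. Values are grouped by tumour subpanel.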

[9] = Growth inhibition of human MCF7 cells at 10 uM after 48 hrs by SRB assay relative to control; type: functional; settings: MCF7, 48 h, read-out: GI; outline: as §1
[10] = Growth inhibition of human U251 cells at 10 uM after 48 hrs by SRB assay relative to control; type: functional; settings: U-251, 48 h, read-out: GI; outline: as §3
[11] = Growth inhibition of human MDA-MB-231 cells at 10 uM after 48 hrs by SRB assay relative to control; type: functional; settings: MDA-MB-231, 48 h, read-out: GI; outline: as §1
[12] = Growth inhibition of human Hs 578T cells at 10 uM after 48 hrs by SRB assay relative to control; type: functional; settings: read-out: GI; outline: as §1
[13] = tested on: Cancer cell lines; test: Potency index, ratio of 5-fluorouracil GI50 to compound GI50 for human prostate cancer cells; type: functional; outline: as §2
[14] = Growth inhibition of human SKOV3 cells at 10 uM after 48 hrs by SRB assay relative to control; type: functional; settings: SK-OV-3, 48 h, read-out: GI; outline: as §3
[15] = Growth inhibition of human breast cancer cells after 48 hrs by SRB assay; type: functional; settings: Cancer cell lines; outline: as §4
[16] = tested on: Cancer cell lines; test: Potency index, ratio of 5-fluorouracil GI50 to compound GI50 for human breast cancer cells; type: functional; outline: as §2
[17] = Growth inhibition of human non-small cell lung cancer cells after 48 hrs by SRB assay; type: functional; settings: Cancer cell lines; outline: as §4
[18] = Growth inhibition of human K562 cells at 10 uM after 48 hrs by SRB assay relative to control; type: functional; settings: K562, 48 h, read-out: GI; outline: as §1
[19] = Growth inhibition of human OVCAR4 cells at 10 uM after 48 hrs by SRB assay relative to control; type: functional; settings: OVCAR-4, 48 h, read-out: GI; outline: as §1
[20] = Growth inhibition of human SF268 cells at 10 uM after 48 hrs by SRB assay relative to control; type: functional; settings: SF-268, 48 h, read-out: GI; outline: as §1
[21] = Growth inhibition of human leukemia cells after 48 hrs by SRB assay; type: functional; settings: Leukemia cell; for CC50: read-out: LC50 (the source's name); outline: as §4
[22] = Growth inhibition of human NCI-322M cells at 10 uM after 48 hrs by SRB assay relative to control; type: functional; settings: read-out: GI; outline: as §1
[23] = Growth inhibition of human T47D cells at 10 uM after 48 hrs by SRB assay relative to control; type: functional; settings: read-out: GI; outline: as §3
[24] = Growth inhibition of human SK-MEL-5 cells at 10 uM after 48 hrs by SRB assay relative to control; type: functional; settings: SK-MEL-5, 48 h, read-out: GI; outline: as §3
[25] = Growth inhibition of human NCI-H23 cells at 10 uM after 48 hrs by SRB assay relative to control; type: functional; settings: NCI-H23, 48 h, read-out: GI; outline: as §1
[26] = molecular target: T1, Dihydrofolate reductase (Bos taurus, UniProt P00376); test: Inhibition of bovine liver DHFR preincubated for 2 mins followed by addition of FH2 as substrate and NADPH
T1 sequence (P00376 whole entry): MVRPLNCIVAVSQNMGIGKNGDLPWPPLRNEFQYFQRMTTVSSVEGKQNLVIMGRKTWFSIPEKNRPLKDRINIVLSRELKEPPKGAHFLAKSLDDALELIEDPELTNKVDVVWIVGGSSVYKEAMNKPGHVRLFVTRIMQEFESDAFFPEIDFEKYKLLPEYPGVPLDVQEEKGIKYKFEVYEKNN

[27] = tested on: Leukemia cell; test: Potency index, ratio of 5-fluorouracil GI50 to compound GI50 for human leukemia cells; type: functional; outline: as §2
[28] = Growth inhibition of human SF295 cells at 10 uM after 48 hrs by SRB assay relative to control; type: functional; settings: SF-295, 48 h, read-out: GI; outline: as §1
[29] = tested on: Cancer cell lines; test: Potency index, ratio of 5-fluorouracil GI50 to compound GI50 for human colon cancer cells; type: functional; outline: as §2
[30] = Growth inhibition of human prostate cancer cells after 48 hrs by SRB assay; type: functional; settings: Cancer cell lines; outline: as §4
[31] = Growth inhibition of human RXF393 cells at 10 uM after 48 hrs by SRB assay relative to control; type: functional; settings: RXF 393, 48 h, read-out: GI; outline: as §1
[32] = Growth inhibition of human NCI-H522 cells at 10 uM after 48 hrs by SRB assay relative to control; type: functional; settings: NCI-H522, 48 h, read-out: GI; outline: as §1
[33] = Growth inhibition of human SF539 cells at 10 uM after 48 hrs by SRB assay relative to control; type: functional; settings: SF-539, 48 h, read-out: GI; outline: as §1

COc1cc(CSc2nc3ccc(C)cc3c(=O)n2Cc2ccccc2)cc(OC)c1OC
inhibition of growth at 10 µM [1]: 60.2%
inhibition of growth at 10 µM [2]: 87.3%
inhibition of growth at 10 µM [3]: 69.2%
RatioGI50 [4]: 10
inhibition of growth at 10 µM [5]: 64.9%
inhibition of growth at 10 µM [6]: 83%
inhibition of growth at 10 µM [7]: 78.6%
GI50 [8]: 4.3 µM
LC50 [8]: 97.9 µM
TGI [8]: 61.4 µM
inhibition of growth at 10 µM [9]: 82%
inhibition of growth at 10 µM [10]: 67%
inhibition of growth at 10 µM [11]: 55.6%
inhibition of growth at 10 µM [12]: 79.3%
RatioGI50 [13]: 10
inhibition of growth at 10 µM [14]: 76.1%
GI50 [15]: 2.8 µM
LC50 [15]: > 100 µM
TGI [15]: 47.5 µM
RatioGI50 [16]: 10
GI50 [17]: 4 µM
LC50 (concentration killing 50% of cells) [17]: 98.2 µM
TGI [17]: 65.9 µM
inhibition of growth at 10 µM [18]: 86.2%
inhibition of growth at 10 µM [19]: 46.9%
inhibition of growth at 10 µM [20]: 48.5%
GI50 [21]: 2.4 µM
TGI [21]: 85.2 µM
CC50 [21]: > 100 µM
inhibition of growth at 10 µM [22]: 53.8%
inhibition of growth at 10 µM [23]: 65.9%
inhibition of growth at 10 µM [24]: 82.2%
inhibition of growth at 10 µM [25]: 78.7%
IC50 [26]: 1 µM
RatioGI50 [27]: 10
inhibition of growth at 10 µM [28]: 69%
RatioGI50 [29]: 10
GI50 [30]: 2.9 µM
LC50 (concentration killing 50% of cells) [30]: > 100 µM
TGI [30]: 60.2 µM

COc1cc(CSc2nc3ccc(C)cc3c(=O)n2-c2ccccc2)cc(OC)c1OC
inhibition of growth at 10 µM [1]: 64%
inhibition of growth at 10 µM [2]: 82.2%
inhibition of growth at 10 µM [31]: 85.8%
inhibition of growth at 10 µM [3]: 78.2%
RatioGI50 [4]: 10
inhibition of growth at 10 µM [5]: 47.2%
inhibition of growth at 10 µM [6]: 87.8%
inhibition of growth at 10 µM [7]: 79.2%
GI50 [8]: 4.2 µM
LC50 [8]: > 100 µM
TGI [8]: 76.9 µM
inhibition of growth at 10 µM [9]: 80.1%
inhibition of growth at 10 µM [10]: 61.5%
inhibition of growth at 10 µM [11]: 62.1%
inhibition of growth at 10 µM [12]: 71.8%
RatioGI50 [13]: 10
inhibition of growth at 10 µM [14]: 86.4%
inhibition of growth at 10 µM [32]: 91.7%
GI50 [15]: 2.3 µM
LC50 [15]: > 100 µM
TGI [15]: 84.3 µM
RatioGI50 [16]: 10
GI50 [17]: 3 µM
LC50 (concentration killing 50% of cells) [17]: > 100 µM
TGI [17]: 87 µM
inhibition of growth at 10 µM [18]: 89.6%
inhibition of growth at 10 µM [19]: 42.8%
inhibition of growth at 10 µM [20]: 52.6%
GI50 [21]: 1.8 µM
TGI [21]: > 100 µM
CC50 [21]: > 100 µM
inhibition of growth at 10 µM [22]: 52.6%
inhibition of growth at 10 µM [33]: 96.5%
inhibition of growth at 10 µM [23]: 71.8%
inhibition of growth at 10 µM [24]: 80%
inhibition of growth at 10 µM [25]: 78%
IC50 [26]: 7 µM
RatioGI50 [27]: 10
inhibition of growth at 10 µM [28]: 67.2%
RatioGI50 [29]: 10
GI50 [30]: 3.4 µM
LC50 (concentration killing 50% of cells) [30]: > 100 µM
